PMC3082393 (Journal of medicinal chemistry, 2011)

Columns and labels:
[1] = test system: H460 and T29Kt1 cells; assay: Structure-activity statements from the cell viability assay; design: species or system human; conditions: based on IC50 values of Table 1
[2] = test system: T29 and T29Kt1 cells; assay: Levels of compound 34 in cells after treatment; format: cell-based; conditions: 10 μM, all time points up to 5 h after treatment, normalized with protein amount
How it was run: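 T29 and T29Kt1 cells at 80–90% confluence were given 10 μM test compound and collected by trypsin at time points up to 5 h. After a PBS wash, cells were lysed (M-PER) and homogenised, and supernatant protein was measured by BCA. Supernatant was deproteinised with 2 volumes of acetonitrile, spun at 4°C and concentrated under nitrogen. Drug was quantified by C18 HPLC (acetonitrile/water gradient, 230 nm) against an indole-methanol internal standard, then normalised to protein.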

[3] = test system: phosphorylation of the CTD of RNA polymerase II; conditions: cited from earlier work
[4] = test system: CDK9; conditions: ref Our previous study; cited from earlier work
[5] = test system: CDK7; conditions: ref Our previous study; cited from earlier work
[6] = test system: cancer cells that were highly susceptible to oncrasin-1; conditions: cancer cells highly susceptible to oncrasin-1; cited from earlier work

O=Cc1cn(CCCOc2ccc(Cl)cc2)c2ccccc12 [Compound 15]
Antitumor activity (structure-activity statement in words) [1]: retained its activity and selectivity

CC(C)Cn1cc(C=O)c2ccccc21 [Compound 22]
Antitumor activity (structure-activity statement in words) [1]: complete or partial loss of activity

OCc1cn(Cc2cccc(Cl)c2)c2ccccc12 [Compound 34, 1-[(3-chlorophenyl)methyl]-1H-indole-3-methanol]
Level of compound in T29 cells relative to T29Kt1 cells [2]: twice

OCc1cn(Cc2ccc(Cl)cc2)c2ccc(F)cc12 [Compound 51, 1-[(4-chlorophenyl)methyl]-5-fluoro-1H-indole-3-methanol]
Antitumor activity (structure-activity statement in words) [1]: best potency

Cc1ccc(Cn2cc(CO)c3cc(F)ccc32)cc1 [Compound 55, 1-[(4-methylphenyl)methyl]-5-fluoro-1H-indole-3-methanol]
Antitumor activity (structure-activity statement in words) [1]: best potency

OCCc1cn(Cc2ccc(Cl)cc2)c2ccccc12 [Compound 56, 2-[1-[(4-chlorophenyl)methyl]-1H-indole-3-]ethanol]
Antitumor activity (structure-activity statement in words) [1]: dramatic reduction or complete loss of activity

OCCCc1cn(Cc2ccccc2)c2ccccc12 [Compound 57]
Antitumor activity (structure-activity statement in words) [1]: dramatic reduction or complete loss of activity

CC(O)c1cn(Cc2ccc(Cl)cc2)c2ccccc12 (stereo not shown) [Compound 58, 1-[1-[(4-chlorophenyl)methyl]-1H-indole-3-] ethanol]
Antitumor activity (structure-activity statement in words) [1]: dramatic reduction or complete loss of activity

COCc1cn(Cc2ccc(Cl)cc2)c2ccccc12 [Compound 59, 1-[(4-chlorophenyl)methyl]-1H-indole-3-methoxymethane]
Antitumor activity (structure-activity statement in words) [1]: dramatic loss of activity

CC(=O)OCc1cn(Cc2ccc(Cl)cc2)c2ccccc12 [Compound 60, 1-[(4-chlorophenyl)methyl]-1H-indole-3-methyl acetate]
Antitumor activity (structure-activity statement in words) [1]: equipotent to compound 35

O=C(O)c1cn(Cc2ccccc2)c2ccccc12 [Compound 62]
Antitumor activity (structure-activity statement in words) [1]: dramatic reduction or complete loss of activity

O=C(O)c1cn(Cc2ccc(Cl)cc2)c2ccccc12 [Compound 63, 1-[(4-chlorophenyl)methyl]-1H-indole-3-carboxylic acid]
Antitumor activity (structure-activity statement in words) [1]: dramatic reduction or complete loss of activity

Cc1cn(Cc2ccc(Cl)cc2)c2ccccc12 [Compound 66, 1-[(4-chlorophenyl)methyl]-1H-indole-3-methane]
Antitumor activity (structure-activity statement in words) [1]: dramatic reduction or complete loss of activity

Clc1cccc(Cn2cc(Cc3cn(Cc4cccc(Cl)c4)c4ccccc34)c3ccccc32)c1 [Compound 68, bis[1-[(3-chlorophenyl)methyl]-1H-indole-3-]methane]
Antitumor activity (structure-activity statement in words) [1]: complete loss of antitumor activity

Brc1cccc(Cn2cc(Cc3cn(Cc4cccc(Br)c4)c4ccccc34)c3ccccc32)c1 [Compound 69, bis[1-[(3-bromophenyl)methyl]-1H-indole-3-]methane]
Antitumor activity (structure-activity statement in words) [1]: complete loss of antitumor activity

O=Cc1cn(Cc2ccc(Cl)cc2)c2ccccc12 [Oncrasin-1, 1-[(4-chlorophenyl)methyl]-1H-indole-3-carboxaldehyde]
CTD phosphorylation in sensitive cancer cell lines [3]: suppressed phosphorylation | Direct inhibitory effect on CDK9 [4]: moderate | Direct inhibitory effect on CDK7 [5]: moderate

OCc1c[nH]c2ccccc12 [indole-3-carbinol]
Antitumor activity [6]: did not have observable antitumor activity
